Reference: ChEMBL document CHEMBL1130284, “Analogues of N alpha-(4-amino-4-deoxypteroyl)-N delta-hemiphthaloyl-L-ornithine (PT523) modified in the side chain: synthesis and biological evaluation” (J Med Chem, 1997)

What was measured:
SNB-75 = test: The IC50 value was measured on SNB-75 cell line in CNS tumor type.; format: functional, cell-based; details: Homo sapiens
In short: (§1)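 Standard NCI cell-line panel protocol. Cells plated in 96-well format and treated continuously with drug for 48 h. Total protein stained with Sulforhodamine B and IC50 derived.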

UO-31 = test: The IC50 value was measured on UO-31 cell line in renal tumor type.; format: functional, cell-based; details: Homo sapiens; in short: as §1
SF-539 = test: The IC50 value was measured on SF-539 cell line in CNS tumor type.; format: functional, cell-based; details: Homo sapiens; in short: as §1
A549 = test: In vitro antitumor activity against A549 human non-small lung carcinoma cells containing 10% fetal bovine serum; format: functional, cell-based
In short: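 Cells plated at 2000-3000/well in RPMI with 10% fetal bovine serum and left to adhere for 24 h at 37 °C in humidified 5% CO2. Drug (0.1-1000 nM) then added for a further 72 h of continuous exposure. Sulforhodamine B staining read-out. Growth taken as % of untreated controls and plotted against log drug concentration to give IC50.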

NCI-H460 = test: The IC50 value was measured on NCl-H460 cell line in NSCL tumor type; format: functional, cell-based; details: Homo sapiens; in short: as §1
Malme-3M = test: The IC50 value was measured on MALME-3M cell line in melanoma tumor type; format: functional, cell-based; details: Homo sapiens; in short: as §1
HT-29 = test: The IC50 value was measured on HT-29 cell line in colon tumor type.; format: functional, cell-based; details: Homo sapiens; in short: as §1
Mus musculus [1] = test: Tumor growth delay of subcutaneously implanted SCC-VII squamous cell carcinoma in mice; details: route subcutaneous
786-0 [2] = test: The IC50 value was measured on 786-0 cell line in ovarian tumor; format: functional, cell-based; details: Homo sapiens, in the assay text read “renal” for “ovarian”; in short: as §1
EKVX = test: The IC50 value was measured on EKVX cell line in NSCL tumor type.; format: functional, cell-based; details: Homo sapiens; in short: as §1
SW-620 = test: The IC50 value was measured on SW-620 cell line in colon tumor type.; format: functional, cell-based; details: Homo sapiens; in short: as §1
OVCAR-3 [3] = test: The IC50 value was measured on OVCAR-3 cell line in ovarian tumor; format: functional, cell-based; details: Homo sapiens; in short: as §1
OVCAR-5 = test: The IC50 value was measured on OVCAR-5 cell line in ovarian tumor type.; format: functional, cell-based; details: Homo sapiens; in short: as §1
ACHN = test: The IC50 value was measured on ACHN cell line in renal tumor type.; format: functional, cell-based; details: Homo sapiens; in short: as §1
PC-3 = test: The IC50 value was measured on PC-3 cell line in prostate tumor type.; format: functional, cell-based; details: Homo sapiens; in short: as §1
Mus musculus [4] = test: Tumor size of subcutaneously implanted SCC-VII squamous cell carcinoma in mice on day 0; details: route subcutaneous
Mus musculus [5] = test: Tumor size of subcutaneously implanted SCC-VII squamous cell carcinoma in mice on day 7; details: route subcutaneous
NCI-H23 = test: The IC50 value was measured on NCl-H23 cell line in NSCL tumor type.; format: functional, cell-based; details: Homo sapiens; in short: as §1
SK-MEL-5 = test: The IC50 value was measured on SK-MEL-5 cell line in melanoma tumor type.; format: functional, cell-based; details: Homo sapiens; in short: as §1
KM12 = test: The IC50 value was measured on KM-12 cell line in colon tumor type.; format: functional, cell-based; details: Homo sapiens; in short: as §1
HCT-116 = test: The IC50 value was measured on HCT116 cell line in colon tumor type.; format: functional, cell-based; details: Homo sapiens; in short: as §1
SCC-25 = test: In vitro antitumor activity against SCC25 human head and neck squamous carcinoma cells containing 10% fetal bovine serum; format: functional, cell-based
In short: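 Clonogenic assay. Cells kept in Dulbecco's MEM with 10% FBS and hydrocortisone (400 µg/L). Exponential-phase cells preincubated without drug for 48 h, exposed to 0.01-5000 nM for 72 h, then replated in fresh medium. After 14 days, colonies of ≥5 cells stained with crystal violet and counted. Survival taken as % of untreated controls and IC50 estimated from a log-log plot. Replicate plates, at least three separate days.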

OVCAR-8 = test: The IC50 value was measured on OVCAR-8 cell line in ovarian tumor type.; format: functional, cell-based; details: Homo sapiens; in short: as §1
LOX IMVI [6] = test: The IC50 value was measured on LOX IMVI cell line in melanoma tumor ty; format: functional, cell-based; details: Homo sapiens; in short: as §1
DU-145 = test: The IC50 value was measured on DU-145 cell line in prostate tumor type.; format: functional, cell-based; details: Homo sapiens; in short: as §1
Mus musculus [7] = test: Time to reach 10 mm Tumor size of subcutaneously implanted SCC-VII squamous cell carcinoma in mice; details: route subcutaneous
SK-MEL-28 = test: The IC50 value was measured on SKMEL-28 cell line in melanoma tumor type.; format: functional, cell-based; details: Homo sapiens; in short: as §1
[8] = molecular target: T1, Dihydrofolate reductase (Homo sapiens) (UniProt P00374)
T1 sequence (whole entry): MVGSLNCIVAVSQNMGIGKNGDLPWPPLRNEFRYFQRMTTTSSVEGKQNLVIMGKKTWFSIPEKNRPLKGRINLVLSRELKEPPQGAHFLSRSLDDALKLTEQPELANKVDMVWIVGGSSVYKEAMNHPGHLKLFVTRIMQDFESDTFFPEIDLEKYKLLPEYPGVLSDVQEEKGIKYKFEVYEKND

NCI/ADR-RES = test: The IC50 value was measured on MCF7-ADR cell line in breast tumor type.; format: functional, cell-based; details: Homo sapiens; in short: as §1
UACC-62 = test: The IC50 value was measured on UACC-62 cell line in melanoma tumor type.; format: functional, cell-based; details: Homo sapiens; in short: as §1
MCF7 = test: The IC50 value was measured on MCF-7 cell line in breast tumor type; format: functional, cell-based; details: Homo sapiens; in short: as §1
SF-268 = test: The IC50 value was measured on SF-268 cell line in CNS tumor type.; format: functional, cell-based; details: Homo sapiens; in short: as §1
HCT-15 = test: The IC50 value was measured on HCT-15 cell line in colon tumor type.; format: functional, cell-based; details: Homo sapiens; in short: as §1
NCI-H522 = test: The IC50 value was measured on NCl-H522 cell line in NSCL tumor type.; format: functional, cell-based; details: Homo sapiens; in short: as §1
OVCAR-3 [9] = test: The IC50 value was measured on OVCAR-3 cell line in ovarian tumor t; format: functional, cell-based; details: Homo sapiens; in short: as §1
786-0 [10] = test: cells; details: Homo sapiens
LOX IMVI [11] = test: The IC50 value was measured on LOX […] cell line in melanoma tumor ty; format: functional, cell-based; details: Homo sapiens; in short: as §1
786-0 [12] = test: The IC50 value was measured on 786-0 cell line in ovarian tumor t; format: functional, cell-based; details: Homo sapiens, in the assay text read “renal” for “ovarian”; in short: as §1

IC50 (A549)	IC50 (SCC-25)	IC50/[E] (nM milliunit-1) [8]	Structure (SMILES)	IC50 (UO-31)	IC50 (SF-539)	IC50 (NCI-H460)	IC50 (Malme-3M)	IC50 (HT-29)	IC50 (EKVX)	IC50 (SW-620)	IC50 (OVCAR-5)	IC50 (ACHN)	IC50 (PC-3)	IC50 (NCI-H23)	IC50 (SK-MEL-5)	IC50 (KM12)	IC50 (HCT-116)	IC50 (OVCAR-8)	IC50 (DU-145)	IC50 (SK-MEL-28)	other results
23 nM		3.5	Nc1nc(N)c2nc(CNc3ccc(C(=O)NC(CNC(=O)c4ccccc4C(=O)O)C(=O)O)cc3)cnc2n1 (stereo unspecified)																		
	18 nM	2.4	Nc1nc(N)c2nc(CNc3ccc(C(=O)NC(CCCNC(=O)c4cc(Cl)c(Cl)cc4C(=O)O)C(=O)O)cc3)cnc2n1 (stereo unspecified)																		
3300 nM	72 nM	2.8	Nc1nc(N)c2nc(CNc3ccc(C(=O)NC(CCCNC(=O)c4ccc(C(=O)O)cc4)C(=O)O)cc3)cnc2n1 (stereo unspecified)																		
5.2 nM			Nc1nc(N)c2nc(CNc3ccc(C(=O)NC(CCCCNC(=O)c4ccccc4C(=O)O)C(=O)O)cc3)cnc2n1 (stereo unspecified)	7.8 nM	26 nM	4.2 nM	> 1000 nM	5.7 nM	36 nM	3.4 nM	> 1000 nM	5.2 nM	5 nM	9.2 nM	91 nM	4.9 nM	0.6 nM	5.9 nM	9.1 nM	> 1000 nM	IC50 (LOX IMVI [11]): 0.9 nM; IC50 (OVCAR-3 [9]): > 1000 nM; IC50 (NCI/ADR-RES): 9.1 nM; IC50 (UACC-62): > 1000 nM; IC50 (MCF7): 5 nM; IC50 (SF-268): 8.4 nM; IC50 (HCT-15): 5.2 nM; IC50 (NCI-H522): > 1000 nM
45 nM	2.9 nM	2.2	Nc1nc(N)c2nc(CNc3ccc(C(=O)NC(CCCNC(=O)c4cccc(C(=O)O)c4)C(=O)O)cc3)cnc2n1 (stereo unspecified)																		
22 nM		2.5	Nc1nc(N)c2nc(CNc3ccc(C(=O)NC(CCNC(=O)c4ccccc4C(=O)O)C(=O)O)cc3)cnc2n1 (stereo unspecified)	8 nM	57 nM	14 nM	> 1000 nM	9.8 nM	21 nM	6.3 nM	86 nM	45 nM	6.7 nM	32 nM	85 nM	> 1000 nM	5 nM	8.1 nM	34 nM	> 1000 nM	IC50 (SNB-75): > 1000 nM; TGD (Mus musculus [1]): 2.6 days; IC50 (786-0 [12]): 9.2 nM; Tumor size (Mus musculus [4]): 1.1 mm; IC50 (OVCAR-3 [9]): > 1000 nM; Tumor size (Mus musculus [5]): 5.1 mm; IC50 (LOX IMVI [6]): 4.4 nM; Time (Mus musculus [7]): 9.8 days; IC50 (NCI/ADR-RES): > 1000 nM; IC50 (UACC-62): 12 nM; IC50 (MCF7): > 1000 nM; IC50 (SF-268): > 100 nM; IC50 (HCT-15): 7.2 nM; IC50 (NCI-H522): > 1000 nM

Structure (SMILES)	IC50 (A549)	IC50 (SCC-25)	IC50/[E] (nM milliunit-1) [8]	IC50 (UO-31)	IC50 (SF-539)	IC50 (NCI-H460)	IC50 (Malme-3M)	IC50 (HT-29)	IC50 (EKVX)	IC50 (SW-620)	IC50 (OVCAR-5)	IC50 (ACHN)	IC50 (PC-3)	IC50 (NCI-H23)	IC50 (SK-MEL-5)	IC50 (KM12)	IC50 (HCT-116)	IC50 (OVCAR-8)	IC50 (DU-145)	IC50 (SK-MEL-28)	other results
Nc1nc(N)c2nc(CNc3ccc(C(=O)NC(CCCNC(=O)c4ccccc4C(=O)O)C(=O)O)cc3)cnc2n1 (stereo unspecified)	1.3 nM	0.3 nM	2	5.5 nM	3.7 nM	0.5 nM	2 nM	1.2 nM	23 nM	1.9 nM	2.5 nM	2.4 nM	> 100 nM	4.4 nM	6 nM	3.2 nM	0.3 nM	2.4 nM	9.5 nM	4.6 nM	IC50 (SNB-75): > 10000 nM; TGD (Mus musculus [1]): 5 days; IC50 (786-0 [2]): 0.6 nM; IC50 (OVCAR-3 [3]): > 100 nM; Tumor size (Mus musculus [4]): 2.1 mm; Tumor size (Mus musculus [5]): 6.8 mm; IC50 (LOX IMVI [6]): 0.4 nM; Time (Mus musculus [7]): 12 days; IC50 (NCI/ADR-RES): 2.7 nM; IC50 (UACC-62): 1.8 nM; IC50 (MCF7): 3.6 nM; IC50 (SF-268): 2.5 nM; IC50 (HCT-15): 1.2 nM; IC50 (NCI-H522): 23 nM
CN(Cc1cnc2nc(N)nc(N)c2n1)c1ccc(C(=O)N[C@@H](CCC(=O)O)C(=O)O)cc1 [METHOTREXATE]	23 nM	27 nM		191 nM	35 nM	28 nM	> 1000 nM	32 nM	> 1000 nM	33 nM	> 1000 nM	40 nM	2 nM	43 nM	87 nM	42 nM	30 nM	31 nM	23 nM	> 1000 nM	IC50 (SNB-75): > 10000 nM; TGD (Mus musculus [1]): 5 days; Tumor size (Mus musculus [4]): 1.6 mm; IC50 (OVCAR-3 [9]): 398 nM; IC50 (786-0 [10]): 33 nM; Tumor size (Mus musculus [5]): 7.3 mm; IC50 (LOX IMVI [6]): 26 nM; Time (Mus musculus [7]): 12 days; IC50 (NCI/ADR-RES): 78 nM; IC50 (UACC-62): 28 nM; IC50 (MCF7): 36 nM; IC50 (SF-268): 52 nM; IC50 (HCT-15): 30 nM; IC50 (NCI-H522): 229 nM
